Experimental data from ChEMBL document CHEMBL1275408, “A chemical genomic screen in Saccharomyces cerevisiae reveals a role for diphthamidation of translation elongation factor 2 in inhibition of protein synthesis by sordarin” (2008).
Activity calls are given as the source filed them. The calls are words filed in the database; no cut-off is given here.

Experiments:
[1] = tested on: Saccharomyces cerevisiae; assay: Antifungal activity against Saccharomyces cerevisiae BY4741 harboring CNM67 YNL225C mutant gene assessed as reduction in fungal growth at 2 ng/ml by spectrophotometry; type: functional, organism-based
How it was run: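 Haploid BY4741 KanMX4 deletion strains pre-grown in YPD with G418 (150 mg/liter) for 3 days at 28°C. They were then pin-replicated into liquid SC with sordarin derivative GM193663 at 2 ng/ml, or without drug. Plates were incubated at 28°C and OD595 read every 24 h for 5 days. Growth was scored against wild type on the same plate and against the drug-free mutant. Hits were retested at least in duplicate.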

[2] = tested on: Saccharomyces cerevisiae; assay: Antifungal activity against Saccharomyces cerevisiae BY4741 harboring CUE1 YMR264W mutant gene by spectrophotometry; type: functional
How it was run: (§1)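 Screen of BY4741 KanMX4 deletion strains pre-grown 3 days at 28°C in YPD with G418 (150 mg/liter), then pinned into liquid SC containing GM193663. The sensitivity screen used 2 ng/ml; the resistance screen used 62.5 ng/ml, with validation at 62.5, 125 and 500 ng/ml. OD595 was read every 24 h over 5 days at 28°C. Growth was scored relative to wild type and to drug-free controls. Retests were at least in duplicate.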

[3] = tested on: Saccharomyces cerevisiae; assay: Antifungal activity against Saccharomyces cerevisiae BY4741 harboring BUD9 YGR041W mutant gene by spectrophotometry; type: functional; how it was run: as §1
[4] = tested on: Saccharomyces cerevisiae; assay: Antifungal activity against Saccharomyces cerevisiae BY4741 harboring NOT5 YPR072W mutant gene assessed as reduction in fungal growth at 2 ng/ml by spectrophotometry; type: functional, organism-based
How it was run: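 Deletion strains (BY4741 background) pre-grown 3 days at 28°C in YPD + G418 (150 mg/liter), then pin-replicated into SC liquid containing 2 ng/ml GM193663 or no drug. 28°C, OD595 every 24 h over 5 days; growth scored against wild type on same plate and against drug-free mutant control; hits retested at least in duplicate at 2 ng/ml.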

[5] = tested on: Saccharomyces cerevisiae; assay: Antifungal activity against Saccharomyces cerevisiae BY4741 harboring SUR2 YDR297W mutant gene by spectrophotometry; type: functional
How it was run: (§2)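 Haploid MATa BY4741 KanMX4 deletion strains pinned from frozen stocks into YPD + G418 (150 mg/liter), grown 3 days at 28°C to confluence, then pin-replicated into SC liquid with no drug or sordarin derivative GM193663 (2 ng/ml sensitivity; 62.5 ng/ml resistance). 28°C, OD595 read every 24 h for 5 days; growth scored relative to wild type on same plate and to untreated mutant.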

[6] = tested on: Saccharomyces cerevisiae; assay: Antifungal activity against Saccharomyces cerevisiae BY4741 harboring MRPL24 YMR193W mutant gene by spectrophotometry; type: functional; how it was run: as §2
[7] = tested on: Saccharomyces cerevisiae; assay: Antifungal activity against Saccharomyces cerevisiae BY4741 harboring DPH2 YKL191W mutant gene by spectrophotometry; type: functional; how it was run: as §1
[8] = tested on: Saccharomyces cerevisiae; assay: Antifungal activity against Saccharomyces cerevisiae BY4741 harboring SCS22 YBL091C-A mutant gene by spectrophotometry; type: functional; how it was run: as §2
[9] = tested on: Saccharomyces cerevisiae; assay: Antifungal activity against Saccharomyces cerevisiae BY4741 harboring PTP3 YER075C mutant gene by spectrophotometry; type: functional; how it was run: as §2
[10] = tested on: Saccharomyces cerevisiae; assay: Antifungal activity against Saccharomyces cerevisiae BY4741 harboring ECM3 YOR092W mutant gene by spectrophotometry; type: functional; how it was run: as §1
[11] = tested on: Saccharomyces cerevisiae; assay: Antifungal activity against Saccharomyces cerevisiae BY4741 harboring YER087W mutation in unknown gene by spectrophotometry; type: functional
How it was run: (§3)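 Deletion strains from the nonessential haploid MATa BY4741 collection (KanMX4 replacement) were grown in YPD with G418 at 28°C for 3 days, then pinned into liquid SC with or without sordarin derivative GM193663 (2 ng/ml for sensitivity, 62.5 ng/ml for resistance). Cultures were kept at 28°C and read at OD595 every 24 h for 5 days. Growth was scored against wild type on the same plate and against the drug-free control. Hits were retested at least in duplicate.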

[12] = tested on: Saccharomyces cerevisiae; assay: Antifungal activity against Saccharomyces cerevisiae BY4741 harboring MRP20 YDR405W mutant gene by spectrophotometry; type: functional; how it was run: as §1
[13] = tested on: Saccharomyces cerevisiae; assay: Antifungal activity against Saccharomyces cerevisiae BY4741 harboring DJP1 YIR004W mutant gene by spectrophotometry; type: functional; how it was run: as §1
[14] = tested on: Saccharomyces cerevisiae; assay: Antifungal activity against Saccharomyces cerevisiae BY4741 harboring YDR042C mutation in unknown gene by spectrophotometry; type: functional; how it was run: as §3
[15] = tested on: Saccharomyces cerevisiae; assay: Antifungal activity against Saccharomyces cerevisiae BY4741 harboring YLR143W mutation in unknown gene by spectrophotometry; type: functional; how it was run: as §3
[16] = tested on: Saccharomyces cerevisiae; assay: Antifungal activity against Saccharomyces cerevisiae BY4741 harboring ARN2 YHL047C mutant gene by spectrophotometry; type: functional; how it was run: as §1
[17] = tested on: Saccharomyces cerevisiae; assay: Antifungal activity against Saccharomyces cerevisiae BY4741 harboring MGT1 YDL200C mutant gene by spectrophotometry; type: functional; how it was run: as §1
[18] = tested on: Saccharomyces cerevisiae; assay: Antifungal activity against Saccharomyces cerevisiae BY4741 harboring MRH1 YDR033W mutant gene by spectrophotometry; type: functional; how it was run: as §1
[19] = tested on: Saccharomyces cerevisiae; assay: Antifungal activity against Saccharomyces cerevisiae BY4741 harboring EAF3 YPR023C mutant gene by spectrophotometry; type: functional; how it was run: as §1
[20] = tested on: Saccharomyces cerevisiae; assay: Antifungal activity against Saccharomyces cerevisiae BY4741 harboring deletion mutation in dph5 gene at 100 ng/ml by plate assay; type: functional, organism-based
How it was run: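 Spot test on solid SC glucose plates with or without 100 ng/ml sordarin. Drops of 10^5 cells plus 10-fold serial dilutions of each dph deletion strain were spotted alongside the parental strain. Plates were incubated at 28°C for 6 days and imaged every 24 h.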

SMILES: CO[C@H]1[C@@H](O)[C@H](O)[C@H](OC[C@@]23C[C@@H]4[C@H](C)CC[C@H]4[C@@]4(C=O)CC2C=C(C(C)C)[C@@]34C(=O)O)O[C@@H]1C [SORDARIN]
- Activity [1]: Active
- MIC [2]: > 0.0625 µg/mL
- MIC [3]: > 0.125 µg/mL
- Activity [4]: Active
- MIC [5]: > 0.0625 µg/mL
- MIC [6]: > 0.125 µg/mL
- MIC [7]: > 0.5 µg/mL
- MIC [8]: > 0.5 µg/mL
- MIC [9]: > 0.125 µg/mL
- MIC [10]: > 0.125 µg/mL
- MIC [11]: > 0.5 µg/mL
- MIC [12]: > 0.5 µg/mL
- MIC [13]: > 0.5 µg/mL
- MIC [14]: > 0.125 µg/mL
- MIC [15]: > 0.5 µg/mL
- MIC [16]: > 0.5 µg/mL
- MIC [17]: > 0.125 µg/mL
- MIC [18]: > 0.125 µg/mL
- MIC [19]: > 0.5 µg/mL
- MIC [20]: inactive
